Bioassay records from PubChem BioAssay.
Lmaj promast – reduces viability of Leishmania major promastigotes; 200,000 tested, 9% active; resazurin fluorescence viability; inhibition, % at 10 µM; in the data active = inhibition above about 50%;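 note: promastigotes grown with compound for 44 hours at 28 °C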
Dynein cargo inh – blocks dynein driven cargo transport along microtubules | z-score, hits read low | AID 1381 | 220,000 tested, 0.47% active | 3617.4 mouse cells, GR-EGFP nuclear translocation imaging; test concentration mostly 20 µM; stimulated with dexamethasone, 1 µM; stronger effect = lower value;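 active = plate z-score of nuclear minus cytoplasmic receptor signal below a set negative limit, without overly bright fluorescence or cell loss, cut at about -3.5 in these data, passing the limit was not always enough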;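 note: z-score of nuclear minus cytoplasmic ring GR-EGFP intensity difference per well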
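Medium: Induction medium lacking tetracycline, stripped serum | Probe or stimulus: 1.0 µM final dexamethasone stimulus | Schedule: 48 h induction, then 1 h compound, then 30 min agonist, 37 °C | Signal: Automated 10x imaging of fixed Hoechst-stained cells | Evaluation: Per-cell GR-EGFP intensity, nucleus versus surrounding cytoplasmic ring, well-averaged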
PTEN del growth – PTEN-deleted cell growth suppression; 140,000 tested, 1.2% active; HCT116 PTEN-null viability, CellTiter-Glo, 60 h; stronger effect = lower value; viability, % at 10 µM;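 active = viability at or below a set limit, 4 SD under the median of all tested compounds, cut at about 3.7% in these data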;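 note: PTEN knockout HCT116 line with beta catenin targeted HCT116 as companion control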
HCT116 bCat-KO – beta-catenin-lacking colon tumor cell growth suppression. HCT116 beta-catenin knockout viability, CellTiter-Glo, 60 h; stronger effect = lower value. viability, % at 10 µM. 140,000 tested, 1.5% active;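 active = viability at or under a set limit, the compound median less 4 SD, cut at about 6% in these data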
Autophagy mod – modulators of autophagy. MEF GFP-LC3 puncta imaging; test concentration mostly 10 µM. 190,000 tested, 0.98% active. calls only at 10 µM (by protocol). AID 463193;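 active = percentage of spot-positive cells more than 3 SD above its plate mean, without a fluorescence outlier flag or 80% toxicity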
A number is an active result; 0 = inactive; - = no result shown; + = active, no number. Shown are actives, neighbours in structure and some others; about 9.2% of the full set was active somewhere.

SMILES	Lmaj promast	Dynein cargo inh	PTEN del growth	HCT116 bCat-KO	Autophagy mod
Clc1ccc(CSc2nnc(CNc3cccc(Cl)c3)o2)cc1	0	0	0	0	0
Cc1ccc(S(=O)(=O)N(C(=O)c2ccncc2)c2ccc(OC(=O)c3ccncc3)cc2)c(C)c1	76	0	0	0	0
CCCNC(=O)COC(=O)c1[nH]c(C)c(C(=O)OCC)c1C	0	0	0	0	0
COc1cccc2[nH]c3c(N4CC(C)CC(C)C4)ncnc3c12 (stereo not drawn)	100	0	0	0	0
COC(=O)c1ccccc1NC(=O)CN(c1ccccc1)S(=O)(=O)N(C)C	0	0	0	0	0
COc1cccc(C(=O)Nc2cc(S(=O)(=O)N3CCCCC3)ccc2OC)c1	0	0	-	-	0
Cc1ccc(S(=O)(=O)N2CCOCC2)cc1NC(=O)CNC1CCCC1	-	0	-	-	-
Cc1cccc(NC(=O)CSc2nc(NS(=O)(=O)c3ccccc3)cc(=O)[nH]2)c1	0	0	-	-	0
O=C(O)CCC(=O)NC1CCCCC1NC(=O)CCC(=O)O (stereo not drawn)	0	0	-	-	0
Cn1nnnc1SCc1csc(Nc2ccccc2)n1	0	0	0	0	0
Cc1ccc2ncnc(Nc3ccccc3)c2c1	65	0	-	-	0
Cc1onc(-c2c(F)cccc2Cl)c1C(=O)OCC(=O)c1c(N)n(C)c(=O)n(C)c1=O	76	0	-	-	0
O=C(CCN1CCN(C/C=C/c2ccccc2)CC1)Nc1ccccc1F	97	0	0	0	0
Fc1ccc(C2c3cccn3CCN2C(=S)Nc2cccc(Br)c2)cc1 (stereo not drawn)	0	0	-	-	0
Cc1ccc(C(=O)N(Nc2nc3ccccc3s2)C(=O)c2ccc(C)cc2)cc1	0	0	0	0	0
COc1cc(C)ccc1OCCOc1ccccc1Cl	0	0	0	0	0
CCCCCn1c(N2CCC(C(N)=O)CC2)nc2c1c(=O)[nH]c(=O)n2C	0	0	0	0	0
CCOC(=O)/C(=N\Nc1ccc(Br)cc1)N1CC(C)OC(C)C1 (stereo not drawn)	-	0	-	-	-
CCc1ccccc1NC(=O)CSc1nc2n[nH]c(C)c2c(=N)n1-c1cccc(OC)c1	90	0	0	0	0
COc1cc(C2NC(=O)NC(C)=C2C(C)=O)ccc1O (stereo not drawn)	-	0	-	-	-
COc1ccc2nc(/C(C#N)=C\c3ccc(Oc4ccc([N+](=O)[O-])cn4)cc3)[nH]c2c1	0	0	0	0	+
COc1ccc2nc(/C(C#N)=C\c3ccc(C(=O)O)cc3)[nH]c2c1	0	0	-	-	0
CCN(CC)c1ccc(/C=N/N=C(N)N)c(O)c1	0	0	-	-	+
CCOC(=O)c1c(C)[nH]c(C(=O)COC(=O)CNC(=O)c2ccc(Cl)cc2Cl)c1C	51.5	0	0	0	0
O=C(CCC1CCCN(C(=O)c2ccc3c(c2)OCO3)C1)NCc1ccc(F)c(F)c1 (stereo not drawn)	0	0	-	-	0
SMILES	Lmaj promast	Dynein cargo inh	PTEN del growth	HCT116 bCat-KO	Autophagy mod
O=C(COC(=O)c1cccc(O)c1)NCc1ccc2c(c1)OCO2	-	0	-	-	-
COc1ccc(-c2csc(-c3cccnc3)n2)cc1C	80	0	-	-	0
CCCCNc1cc(C)nc(NCc2ccccc2)n1	101	0	1.5	1.3	+
C=CCn1c(SCC(=O)N2CC(=O)Nc3ccccc32)nc2scc(-c3cccs3)c2c1=O	65.1	0	0	0	0
COc1ccc(NS(=O)(=O)c2cc(NC(=O)c3ccco3)ccc2N2CCCC2)cc1	82	0	0	0	0
Cc1ccc2ncnc(Nc3cccc(C(=O)O)c3)c2c1	0	0	-	-	0
CCN(CC)S(=O)(=O)c1ccc2[nH]c(=O)cc(C(=O)Nc3cccc(C(C)=O)c3)c2c1	0	0	-	-	0
C[C@@H](C(=O)Nc1cccc(S(=O)(=O)N2CCOCC2)c1)N1C(=O)C2CC=CCC2C1=O (stereo partly drawn)	0	0	-	-	0
CCC(C)NCCOCCOc1ccc(C)cc1Br (stereo not drawn)	90	0	0	0	0
CCC(C(=O)Nc1sc(C(N)=O)c(C)c1C(=O)OC)c1ccccc1 (stereo not drawn)	0	0	-	-	0
COc1cccc(NC(=O)C2CCC(CNS(=O)(=O)c3cccs3)CC2)c1 (stereo not drawn)	0	0	-	-	0
CSc1ccc(CN2CCN(CCC(C)C)C(CCO)C2)cc1 (stereo not drawn)	78	0	-	-	0
COc1cccc(-c2nnc(-c3ccc(C(F)(F)F)cc3)o2)c1OC	0	0	0	0	0
O=C1NN(c2ccc(Cl)c(Cl)c2)C(=O)/C1=C/c1cccc(OC(=O)c2cccs2)c1	0	-3.78	0	0	0
